According to ChEMBL document CHEMBL1153429, “Structure-based virtual screening of Src kinase inhibitors” (Bioorg Med Chem, 2009):
The source made the active and inactive calls. No cut-off for these calls is given here.

What was measured:
[1] = target: T1, Proto-oncogene tyrosine-protein kinase Src (Homo sapiens, UniProt P12931); assay: Inhibition of Src kinase at 10 uM
How it was run: (§1)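 Kinase reaction with ATP and specific substrate, incubated 1 h at room temperature with test compound (1% DMSO final). Protease solution then added, followed by stabilizer. Read-out by […] at 485/530 nm.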

[2] = target: T1, Proto-oncogene tyrosine-protein kinase Src
[3] = AUC in Sprague-Dawley rat at 5 mg/kg, iv; type: ADME, organism-based; design: dose 5 mg/kg, route intravenous; conditions: plasma
How it was run: (§2)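 Single dose in Sprague–Dawley rats, iv or po. Rats fasted overnight before oral dosing and fed about 2 h after it; no fasting for iv. Approx. 0.3 mL blood drawn from the tail vein into heparin tubes at various times, then centrifuged to plasma and held at −80 °C. Compound measured by LCMS. t1/2 = 0.693/Ke; AUC by linear trapezoidal rule to 5 h plus extrapolation.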

Rattus norvegicus = assay: Cmax in Sprague-Dawley rat plasma at 10 mg/kg, iv and po; type: ADME, organism-based; design: dose 10 mg/kg, route oral; conditions: in vivo
[4] = target: Ribosomal protein S6 kinase alpha-1 (Homo sapiens) (UniProt Q15418); assay: Inhibition of p90RSK phosphorylation in human PC3 cells at 0.1 uM by Western blot analysis; type: cell-based; conditions: PC-3, TDE = time-dependent effect
How it was run: (§3)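 PC3 or A431 cells grown 48 h in 6 cm dishes, then exposed to 0.1 µM compound for varying times. Lysed on ice in Tris pH 7.5/NaCl/EDTA/Triton X-100/DTT/PMSF/glycerol with protease inhibitors, then spun. Protein measured by dye-binding assay. Run on 10% SDS-PAGE, blotted to PVDF, blocked 1 h in 5% milk, and probed for phospho and total ERK and p90RSK.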

[5] = target: Ribosomal protein S6 kinase alpha-1 (Homo sapiens) (UniProt Q15418); assay: Inhibition of p90RSK phosphorylation in human PC3 cells at 0.1 uM after 6 hrs by Western blot analysis; type: cell-based; conditions: PC-3; how it was run: as §3
A-431 [6] = assay: Inhibition of ERK phosphorylation in human A431 cells at 0.1 uM after 6 hrs by Western blot analysis; type: cell-based; how it was run: as §3
[7] = Cmax in Sprague-Dawley rat at 10 mg/kg, po; type: ADME, organism-based; design: dose 10 mg/kg, route oral; conditions: in vivo; how it was run: as §2
PC-3 [8] = assay: Antiproliferative activity against human PC3 cells after 72 hrs by SRB assay; type: functional, cell-based
How it was run: (§4)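 Cells seeded at 10,000–15,000 per well and held at 37 °C, 5% CO2. After 24 h compound added across a concentration range for 72 h. Cells then fixed with cold 10% TCA and stained with sulforhodamine B (0.4% in 1% acetic acid). Dye solubilized in 10 mM Tris base and absorbance read. GI50 from [(Ti−Tz)/(C−Tz)]×100 = 50. PC3 and SK-BR3 grown in RPMI 1640 with 10% FBS; A431 and MCF-7 in DMEM with 10% FBS.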

A-431 [9] = assay: Inhibition of EGF-stimulated tyrosine phosphorylation in human A431 cells
MCF7 = assay: Antiproliferative activity against human MCF7 cells at < 10 uM after 72 hrs by SRB assay; type: functional, cell-based; how it was run: as §4
[10] = target: Vascular endothelial growth factor receptor 2 (Homo sapiens) (UniProt P35968); assay: Inhibition of VEGFR2 at 10 uM; how it was run: as §1
[11] = Half life in Sprague-Dawley rat at 5 mg/kg, iv; type: ADME, organism-based; design: dose 5 mg/kg, route intravenous; conditions: in vivo; how it was run: as §2
A-431 [12] = assay: Inhibition of ERK phosphorylation in human A431 cells at 0.1 uM by Western blot analysis; type: cell-based; conditions: TDE = time-dependent effect; how it was run: as §3
[13] = Cmax in Sprague-Dawley rat at 5 mg/kg, iv; type: ADME, organism-based; design: dose 5 mg/kg, route intravenous; conditions: in vivo; how it was run: as §2
[14] = AUC in Sprague-Dawley rat at 10 mg/kg, po; type: ADME, organism-based; design: dose 10 mg/kg, route oral; conditions: plasma; how it was run: as §2
[15] = target: Epidermal growth factor receptor (Homo sapiens, UniProt P00533)
[16] = target: Ribosomal protein S6 kinase alpha-1 (Homo sapiens) (UniProt Q15418); assay: Inhibition of p90RSK phosphorylation in human A431 cells at 0.1 uM after 6 hrs by Western blot analysis; type: cell-based; conditions: A-431; how it was run: as §3
[17] = Half life in Sprague-Dawley rat at 10 mg/kg, po; type: ADME, organism-based; design: dose 10 mg/kg, route oral; conditions: in vivo; how it was run: as §2
PC-3 [18] = assay: Inhibition of ERK phosphorylation in human PC3 cells at 0.1 uM by Western blot analysis; type: cell-based; conditions: TDE = time-dependent effect; how it was run: as §3
[19] = Tmax in Sprague-Dawley rat plasma at 10 mg/kg, iv and po; type: ADME, organism-based; design: dose 10 mg/kg, route oral
A-431 [20] = assay: Antiproliferative activity against human A431 cells after 72 hrs by SRB assay; type: functional, cell-based; how it was run: as §4
[21] = Oral bioavailability in Sprague-Dawley rat at 10 mg/kg, po; type: ADME, organism-based; conditions: in vivo; how it was run: as §2
[22] = target: Ribosomal protein S6 kinase alpha-1 (Homo sapiens) (UniProt Q15418); assay: Inhibition of p90RSK phosphorylation in human A431 cells at 0.1 uM by Western blot analysis; type: cell-based; conditions: A-431, TDE = time-dependent effect; how it was run: as §3
SK-BR-3 = assay: Antiproliferative activity against human SKBR3 cells expressing HER2 at < 10 uM after 72 hrs by SRB assay; type: functional, cell-based; how it was run: as §4
[23] = Tmax in Sprague-Dawley rat at 10 mg/kg, po; type: ADME, organism-based; design: dose 10 mg/kg, route oral; conditions: in vivo; how it was run: as §2
[24] = Tmax in Sprague-Dawley rat at 5 mg/kg, iv; type: ADME, organism-based; design: dose 5 mg/kg, route intravenous; conditions: in vivo; how it was run: as §2
PC-3 [25] = assay: Inhibition of ERK phosphorylation in human PC3 cells at 0.1 uM after 6 hrs by Western blot analysis; type: cell-based; how it was run: as §3

T1 sequence (P12931 2-536 limits assumed): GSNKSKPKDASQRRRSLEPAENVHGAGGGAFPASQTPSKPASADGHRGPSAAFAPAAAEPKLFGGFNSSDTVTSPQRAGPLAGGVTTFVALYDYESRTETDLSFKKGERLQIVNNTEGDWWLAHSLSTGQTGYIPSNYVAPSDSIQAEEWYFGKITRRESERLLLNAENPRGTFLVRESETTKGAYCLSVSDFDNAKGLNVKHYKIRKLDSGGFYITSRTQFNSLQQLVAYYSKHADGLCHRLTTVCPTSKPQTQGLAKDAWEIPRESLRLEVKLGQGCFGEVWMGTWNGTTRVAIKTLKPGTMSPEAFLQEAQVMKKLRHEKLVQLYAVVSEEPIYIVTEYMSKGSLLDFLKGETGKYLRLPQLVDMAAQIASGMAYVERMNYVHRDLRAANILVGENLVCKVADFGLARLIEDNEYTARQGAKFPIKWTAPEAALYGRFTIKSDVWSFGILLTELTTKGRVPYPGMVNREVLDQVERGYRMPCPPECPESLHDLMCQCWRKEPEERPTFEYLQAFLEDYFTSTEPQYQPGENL
Ribosomal protein S6 kinase alpha-1 (Homo sapiens), sequence (Q15418 whole entry): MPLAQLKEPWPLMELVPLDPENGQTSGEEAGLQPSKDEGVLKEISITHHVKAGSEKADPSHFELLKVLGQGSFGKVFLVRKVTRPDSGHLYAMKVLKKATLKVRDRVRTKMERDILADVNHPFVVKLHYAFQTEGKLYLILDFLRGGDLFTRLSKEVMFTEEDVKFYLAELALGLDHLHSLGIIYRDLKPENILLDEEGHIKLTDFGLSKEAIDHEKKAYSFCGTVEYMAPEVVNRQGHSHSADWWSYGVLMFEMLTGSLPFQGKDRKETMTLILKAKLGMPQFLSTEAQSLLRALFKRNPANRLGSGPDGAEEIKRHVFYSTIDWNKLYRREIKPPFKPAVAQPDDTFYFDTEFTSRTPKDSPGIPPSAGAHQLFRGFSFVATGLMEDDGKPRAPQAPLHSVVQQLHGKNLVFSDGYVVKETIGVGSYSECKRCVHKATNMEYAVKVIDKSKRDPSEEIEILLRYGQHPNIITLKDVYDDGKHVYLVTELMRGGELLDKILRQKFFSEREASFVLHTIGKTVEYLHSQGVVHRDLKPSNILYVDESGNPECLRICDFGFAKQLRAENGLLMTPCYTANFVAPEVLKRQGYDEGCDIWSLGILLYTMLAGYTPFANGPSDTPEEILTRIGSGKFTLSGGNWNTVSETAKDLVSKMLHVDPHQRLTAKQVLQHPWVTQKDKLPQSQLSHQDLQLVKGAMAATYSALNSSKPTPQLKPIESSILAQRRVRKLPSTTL
Epidermal growth factor receptor, sequence (P00533 whole entry): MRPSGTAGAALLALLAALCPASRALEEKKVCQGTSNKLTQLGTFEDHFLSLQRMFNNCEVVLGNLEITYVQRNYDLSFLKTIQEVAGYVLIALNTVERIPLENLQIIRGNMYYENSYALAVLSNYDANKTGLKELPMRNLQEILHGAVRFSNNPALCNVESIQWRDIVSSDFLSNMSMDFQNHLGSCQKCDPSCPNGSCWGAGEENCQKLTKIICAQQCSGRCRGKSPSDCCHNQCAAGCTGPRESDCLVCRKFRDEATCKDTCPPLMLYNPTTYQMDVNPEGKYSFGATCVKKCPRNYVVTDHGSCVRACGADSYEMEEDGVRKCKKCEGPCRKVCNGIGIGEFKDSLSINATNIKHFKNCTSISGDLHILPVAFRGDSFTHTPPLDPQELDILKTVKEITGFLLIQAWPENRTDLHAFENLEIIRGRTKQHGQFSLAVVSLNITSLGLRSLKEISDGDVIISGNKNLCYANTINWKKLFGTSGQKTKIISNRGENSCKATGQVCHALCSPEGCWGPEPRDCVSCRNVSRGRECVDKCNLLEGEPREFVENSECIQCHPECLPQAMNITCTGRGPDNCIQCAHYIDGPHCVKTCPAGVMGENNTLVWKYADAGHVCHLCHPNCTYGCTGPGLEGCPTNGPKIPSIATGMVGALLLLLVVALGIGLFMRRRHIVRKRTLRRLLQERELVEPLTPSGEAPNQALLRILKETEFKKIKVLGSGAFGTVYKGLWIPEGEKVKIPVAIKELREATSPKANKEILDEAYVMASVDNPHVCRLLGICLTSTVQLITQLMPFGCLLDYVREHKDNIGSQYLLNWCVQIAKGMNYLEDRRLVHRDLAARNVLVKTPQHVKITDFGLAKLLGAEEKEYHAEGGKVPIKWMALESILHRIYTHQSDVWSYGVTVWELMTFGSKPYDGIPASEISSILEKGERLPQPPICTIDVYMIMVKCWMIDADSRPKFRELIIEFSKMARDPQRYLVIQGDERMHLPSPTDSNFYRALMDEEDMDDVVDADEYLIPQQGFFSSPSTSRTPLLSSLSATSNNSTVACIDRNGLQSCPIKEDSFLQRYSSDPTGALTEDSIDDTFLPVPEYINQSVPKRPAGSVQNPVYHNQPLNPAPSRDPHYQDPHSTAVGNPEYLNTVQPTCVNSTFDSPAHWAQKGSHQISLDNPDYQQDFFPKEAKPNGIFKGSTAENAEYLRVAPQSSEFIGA
Vascular endothelial growth factor receptor 2 (Homo sapiens), sequence (P35968 whole entry): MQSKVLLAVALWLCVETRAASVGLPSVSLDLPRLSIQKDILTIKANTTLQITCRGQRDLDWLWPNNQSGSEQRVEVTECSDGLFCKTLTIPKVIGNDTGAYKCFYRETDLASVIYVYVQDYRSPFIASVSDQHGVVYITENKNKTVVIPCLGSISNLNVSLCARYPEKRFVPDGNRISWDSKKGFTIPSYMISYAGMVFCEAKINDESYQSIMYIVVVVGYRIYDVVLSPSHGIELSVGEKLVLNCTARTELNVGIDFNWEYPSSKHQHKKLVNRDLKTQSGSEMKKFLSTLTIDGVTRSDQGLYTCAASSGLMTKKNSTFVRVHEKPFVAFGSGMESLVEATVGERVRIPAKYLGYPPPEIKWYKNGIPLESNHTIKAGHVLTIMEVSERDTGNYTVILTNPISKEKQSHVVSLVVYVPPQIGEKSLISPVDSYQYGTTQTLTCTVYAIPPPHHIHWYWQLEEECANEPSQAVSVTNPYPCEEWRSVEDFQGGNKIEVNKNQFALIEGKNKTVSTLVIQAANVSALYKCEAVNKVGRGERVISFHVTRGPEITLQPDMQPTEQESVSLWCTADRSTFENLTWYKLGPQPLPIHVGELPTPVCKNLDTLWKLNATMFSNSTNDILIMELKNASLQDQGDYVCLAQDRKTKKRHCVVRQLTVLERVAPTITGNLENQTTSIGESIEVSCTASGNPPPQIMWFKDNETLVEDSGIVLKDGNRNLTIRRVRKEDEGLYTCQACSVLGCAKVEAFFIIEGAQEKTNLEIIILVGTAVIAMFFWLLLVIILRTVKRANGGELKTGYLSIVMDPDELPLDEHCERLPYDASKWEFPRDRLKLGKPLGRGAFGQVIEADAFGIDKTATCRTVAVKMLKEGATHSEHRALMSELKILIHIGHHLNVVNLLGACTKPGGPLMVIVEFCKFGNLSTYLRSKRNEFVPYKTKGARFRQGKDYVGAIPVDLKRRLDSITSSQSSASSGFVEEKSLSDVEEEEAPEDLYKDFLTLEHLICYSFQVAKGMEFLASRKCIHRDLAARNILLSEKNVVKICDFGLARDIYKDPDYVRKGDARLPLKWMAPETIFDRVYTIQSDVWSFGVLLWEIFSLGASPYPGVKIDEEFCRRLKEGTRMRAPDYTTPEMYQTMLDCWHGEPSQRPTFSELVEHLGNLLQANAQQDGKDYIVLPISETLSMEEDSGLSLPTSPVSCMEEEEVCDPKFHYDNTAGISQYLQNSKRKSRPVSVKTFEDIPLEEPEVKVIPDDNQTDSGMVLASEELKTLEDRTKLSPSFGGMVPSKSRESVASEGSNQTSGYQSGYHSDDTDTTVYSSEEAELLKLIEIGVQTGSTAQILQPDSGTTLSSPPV

## C=CC(=O)Nc1cc2c(Nc3cc(OC)c(Cl)cc3OC)ncnc2cc1OCC1CCN(C)CC1
[1]
  Activity: Active

## CCN1CCN(Cc2ccc(-c3cc4c(N[C@@H](C)c5ccccc5)ncnc4[nH]3)cc2)CC1
[1]
  Activity: Active

## COCCOc1cc2ncnc(Nc3ccc(F)c(Cl)c3)c2cc1NC(=O)[C@@H]1CCCN1
[2]
  IC50: 0.3 µM
[1]
  Activity: Active

## CN(C)CCC(=O)Nc1cc2c(Nc3ccc(F)c(Cl)c3)ncnc2cc1OCCCN1CCOCC1
[1]
  Activity: Active

## COCCOc1cc2ncnc(Nc3c(Cl)ccc4c3OCO4)c2cc1NC(=O)[C@@H]1CCCN1
[2]
  IC50: 0.089 µM
[3]
  AUC: 2400 ng·h/mL
Rattus norvegicus
  Cmax: 400 nM
[4]
  Activity: tde
[5]
  Activity: Active
A-431 [6]
  Activity: Active
[7]
  Cmax: 120 nM
PC-3 [8]
  Activity: Dose-dependent effect
A-431 [9]
  IC50: 0.78 µM
MCF7
  Activity: inactive
[10]
  Activity: inactive
[11]
  half-life: 6.1 h
A-431 [12]
  Activity: tde
[13]
  Cmax: 2010 nM
[14]
  AUC: 1240 ng·h/mL
[15]
  IC50: 7.13 µM
[16]
  Activity: Active
[17]
  half-life: 5.4 h
PC-3 [18]
  Activity: tde
[19]
  Tmax: 1 h
A-431 [20]
  Activity: Dose-dependent effect
[21]
  bioavailability: 20.4%
[22]
  Activity: tde
SK-BR-3
  Activity: inactive
[23]
  Tmax: 4 h
[24]
  Tmax: 4.8 min
PC-3 [25]
  Activity: Active
